ChEMBL document CHEMBL1649367, “Anti-breast cancer activity of some novel 1,2-dihydropyridine, thiophene and thiazole derivatives” (Eur J Med Chem, 2011)

How the values were obtained:
MCF7 [1] = assay: Cytotoxicity against human MCF7 cells assessed as cell surviving fraction at 10 uM after 48 hrs by SRB assay; type: functional
How it was run: (§1)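 MCF7 cells were seeded at 10⁴ cells/well and allowed to attach for 24 h. Compounds in DMSO were added at 10, 25, 50 and 100 µM, in triplicate wells, for 48 h at 37 °C under 5% CO₂. Cells were fixed and stained 30 min with 0.4% SRB in 1% acetic acid, and dye was recovered in Tris-EDTA for absorbance. IC50 came from the surviving-fraction curve; values are means of three experiments ± SE.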

MCF7 [2] = assay: Cytotoxicity against human MCF7 cells assessed as cell surviving fraction at 50 uM after 48 hrs by SRB assay; type: functional; how it was run: as §1
MCF7 [3] = assay: Cytotoxicity against human MCF7 cells after 48 hrs by SRB assay; type: functional, cell-based; how it was run: as §1
MCF7 [4] = assay: Cytotoxicity against human MCF7 cells assessed as cell surviving fraction at 25 uM after 48 hrs by SRB assay; type: functional; how it was run: as §1
MCF7 [5] = assay: Cytotoxicity against human MCF7 cells assessed as cell surviving fraction at 100 uM after 48 hrs by SRB assay; type: functional; how it was run: as §1
[6] = Homo sapiens, MCF7, 48 h, read-out: IC50

Row | SMILES | Activity (MCF7 [1]) | Activity (MCF7 [2]) | IC50 (MCF7 [3]; [6]) [µM] | Activity (MCF7 [4]) | Activity (MCF7 [5]) | IC50 (MCF7 [3]; mcf7)
1 | C/C(=N\NC(=O)CC#N)c1ccc(S(=O)(=O)N2CCCCC2)cc1 | 0.944 | 0.44 | 44.2 | 0.666 | 0.511 | 
2 | CCOC(=O)c1c(-c2ccc(C)cc2)c(C#N)c(=O)n(/N=C(\C)c2ccc(S(=O)(=O)N3CCCCC3)cc2)c1N | 0.911 | 0.652 | 37.9 | 0.677 | 0.581 | 
3 | CCOC(=O)c1c(-c2ccc(O)cc2)c(C#N)c(=O)n(/N=C(\C)c2ccc(S(=O)(=O)N3CCCCC3)cc2)c1N | 0.925 | 0.681 | 25.5 | 0.647 | 0.641 | 
4 | CCOC(=O)c1c(-c2ccc(OC)cc2)c(C#N)c(=O)n(/N=C(\C)c2ccc(S(=O)(=O)N3CCCCC3)cc2)c1N | 0.972 | 0.452 | 51.2 | 0.657 | 0.375 | 
5 | CCOC(=O)c1c(-c2ccc(O)c(OC)c2)c(C#N)c(=O)n(/N=C(\C)c2ccc(S(=O)(=O)N3CCCCC3)cc2)c1N | 0.921 | 0.621 | 38.7 | 0.694 | 0.478 | 
6 | CCOC(=O)c1c(-c2ccc(N(C)C)cc2)c(C#N)c(=O)n(/N=C(\C)c2ccc(S(=O)(=O)N3CCCCC3)cc2)c1N | 0.861 | 0.557 | 34.4 | 0.745 | 0.407 | 
7 | CCOC(=O)c1c(-c2ccc(Cl)cc2)c(C#N)c(=O)n(/N=C(\C)c2ccc(S(=O)(=O)N3CCCCC3)cc2)c1N | 0.818 | 0.622 | 20.6 | 0.723 | 0.553 | 
8 | C/C(=N\n1c(N)cc(N)c(C#N)c1=O)c1ccc(S(=O)(=O)N2CCCCC2)cc1 | 0.371 | 0.416 | 36.4 | 0.298 | 0.394 | 
9 | C/C(=N\n1c(O)cc(N)c(C#N)c1=O)c1ccc(S(=O)(=O)N2CCCCC2)cc1 | 0.748 | 0.433 | 74.6 | 0.54 | 0.437 | 
10 | C/C(=N\NC(=O)c1sc(N)c(C#N)c1N)c1ccc(S(=O)(=O)N2CCCCC2)cc1 | 0.588 | 0.451 | 49.3 | 0.507 | 0.406 | 
11 | CCOC(=O)c1c(N)sc(C(=O)N/N=C(\C)c2ccc(S(=O)(=O)N3CCCCC3)cc2)c1N | 1.925 | 0.981 |  | 0.947 | 0.841 | Not Active
12 | C/C(=N\NC(=O)c1sc2c(c1N)CCC2)c1ccc(S(=O)(=O)N2CCCCC2)cc1 | 0.942 | 0.552 | 75.3 | 0.857 | 0.375 | 
13 | C/C(=N\NC(=O)c1sc2c(c1N)CCCC2)c1ccc(S(=O)(=O)N2CCCCC2)cc1 | 0.971 | 0.621 | 87.8 | 0.994 | 0.558 | 
14 | C/C(=N\NC(=O)c1sc(=S)n(-c2ccccc2)c1N)c1ccc(S(=O)(=O)N2CCCCC2)cc1 | 0.861 | 0.557 | 60.1 | 0.745 | 0.407 | 
15 | COc1cccc2c1C(=O)c1c(O)c3c(c(O)c1C2=O)C[C@@](O)(C(=O)CO)C[C@@H]3O[C@H]1C[C@H](N)[C@H](O)[C@H](C)O1 [DOXORUBICIN] | 0.721 | 0.461 | 32 |  | 0.494 | 
